Screening results (PubChem BioAssay)
ASAP1 inh = ASAP1 ArfGAP inhibition; Q9ULH1; ASAP1-stimulated ARF1 GTP hydrolysis, GDP FP detection; inhibition, % at 16.5 µM; actives 0.19% (n = 360,000); AID 624377; in the data active = inhibition above about 25%;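 also: 0% = vehicle with enzyme and substrate and 100% = no enzyme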
SUMO Mot1 rescue = SUMOylation pathway inhibition by Mot1-301 growth rescue. S. cerevisiae Mot1-301 growth rescue, ATP luminescence, 38.5C; percent above DMSO median, 100 means doubled. growth rescue, % at 18.8 µM. actives 1% (n = 320,000). AID 2716;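 active = every valid replicate shows activation above 250% relative to neutral control wells; inactive = the rest, any valid replicate at or below 250%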;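 also: OY570 slx delta 5 strain wells were the positive control but not used for scaling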
ARFGAP1 inh = rat ARFGAP1 inhibition. inhibition, % at 16.5 µM. actives 0.26% (n = 360,000). Arfgap1-stimulated ARF1 GTP hydrolysis, GDP FP detection. Q62848. AID 651572;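 active = inhibition above a per-plate limit, mean inhibition of low control wells plus 3 SD, cut at about 25% in these data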;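 also: 0% = DMSO wells with enzyme and 100% = wells lacking Arfgap1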
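system = rat Arfgap1 catalytic domain, aa 1-136 | technique = FP, GDP Alexa 633 tracer displaced from anti-GDP antibody, 620/688 nm | compound = one concentration, 16.5 µM, DMSO 1.26% | medium = HEPES-based buffer, pH 7.5 | timing = compound-enzyme preincubation 20 min, reaction 120 min, detection 60 min, 25 °C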
Statin myotox sup = suppressors of simvastatin-induced myotoxicity in C2C12 myotubes; ATP luminescence, 48 h; scaled: DMSO 0, geranylgeraniol control 100; rescue of ATP level, % at 7.49 µM; actives 0.78% (n = 330,000); AID 602340;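 active = mean ATP rescue above about 67%, or every replicate alone reaching that limit, limit read from the data, passing the limit was not always enough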;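 also: myotubes were challenged with 10 µM simvastatin during compound exposure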
APOBEC3A inh = inhibitors of human APOBEC3A DNA deaminase; P31941; recombinant A3A, FAM/TAMRA ssDNA deamination fluorescence; inhibition, % at 20 µM; actives 0.41% (n = 330,000); AID 493011;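 active = at least 40% inhibition at 20 µM here, with at most 30% in a related deaminase screen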;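 also: plate controls were A3A with DMSO for no effect and wells lacking A3A enzyme for full effect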
Target sequence (P31941 whole entry, looked up): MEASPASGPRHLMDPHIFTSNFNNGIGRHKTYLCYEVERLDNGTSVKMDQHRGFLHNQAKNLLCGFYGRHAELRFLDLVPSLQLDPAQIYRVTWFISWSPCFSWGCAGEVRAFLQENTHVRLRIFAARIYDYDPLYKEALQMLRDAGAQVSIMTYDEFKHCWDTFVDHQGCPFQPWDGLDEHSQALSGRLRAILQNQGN
APOBEC3G inh = APOBEC3G (human) deaminase inhibition | actives 0.28% (n = 330,000) | inhibition, % at 20 µM | recombinant A3G, ssDNA deamination FAM/TAMRA fluorescence | Q9HC16;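 active = inhibition of at least 40% at 20 µM, with no more than 30% in the related APOBEC3A deaminase screen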;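 also: plate controls were DMSO wells with A3G for no effect and wells lacking A3G enzyme for full effect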
Target sequence (Q9HC16 whole entry, looked up): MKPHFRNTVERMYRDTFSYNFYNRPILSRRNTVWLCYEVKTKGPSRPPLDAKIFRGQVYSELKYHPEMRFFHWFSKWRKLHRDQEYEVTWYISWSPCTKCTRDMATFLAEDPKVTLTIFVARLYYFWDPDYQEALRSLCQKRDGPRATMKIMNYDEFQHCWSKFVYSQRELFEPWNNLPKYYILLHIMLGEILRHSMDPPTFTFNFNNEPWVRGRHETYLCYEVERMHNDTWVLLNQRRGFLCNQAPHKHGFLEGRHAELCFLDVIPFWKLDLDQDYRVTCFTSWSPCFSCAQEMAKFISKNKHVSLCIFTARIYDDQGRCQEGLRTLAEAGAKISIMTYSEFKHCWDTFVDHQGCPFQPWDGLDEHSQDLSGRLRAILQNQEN
ASAP1 GAP conf = ASAP1 inhibition confirmed; inhibition, % at 16.5 µM; actives 37% (n = 620); ASAP1-stimulated Arf1 GTPase, GDP fluorescence polarization; shares compounds with ASAP1 inh;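 active = mean inhibition over triplicates exceeds the hit threshold derived for the earlier primary screening run, cut at about 25% in these data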
* = called active by the depositor. Only some compounds are listed: those with a hit (about 2.1% of all), similar ones and a draw of the others.

Oc1oc(-c2ccccc2Br)nc1C=Nc1ccc(Br)cn1 was read as ASAP1 inh 51*, SUMO Mot1 rescue 27, ARFGAP1 inh 8, Statin myotox sup 3, APOBEC3A inh -4, APOBEC3G inh -6 and ASAP1 GAP conf 110*.
`C[C@H](O)C#Cc1ccc2c(c1)O[C@@H](CN(C)CC1CCCC1)[C@H](C)CN([C@H](C)CO)S2(=O)=O` gave Statin myotox sup -152.
Screening COc1ccc(OC(=O)N(C)C[C@H]2OCc3cn(nn3)CCCC(=O)N([C@@H](C)CO)C[C@H]2C)cc1 returned Statin myotox sup 16.
`COc1ccc(C(C)=O)cc1COC(=O)c1ccc2c(c1)OCCO2` gave ASAP1 inh 28*, SUMO Mot1 rescue 3, ARFGAP1 inh -3, Statin myotox sup 0, APOBEC3A inh -4, APOBEC3G inh -6 and ASAP1 GAP conf 8.
For CCOc1ccc(NC(=S)c2ccc3ccccc3n2)cc1 the results were ASAP1 inh -9, SUMO Mot1 rescue 9, ARFGAP1 inh 10, Statin myotox sup -7, APOBEC3A inh -3 and APOBEC3G inh 29.
`CCCN1[C@@H]2Cn3c(ccc(-c4ccccc4F)c3=O)[C@H]1[C@@H](C(=O)NCC)[C@@H]2CO` gave Statin myotox sup -8.
Cc1ccccc1-c1cnc2c(c1)C(=O)N([C@H](C)CO)C[C@@H](C)[C@@H](CN(C)C(=O)CN(C)C)O2 was read as Statin myotox sup 6.
Screening NC(=S)NN=C1c2cc(OCCN3CCOCC3)ccc2-c2ccc(OCCN3CCOCC3)cc21 returned ASAP1 inh 25*, SUMO Mot1 rescue -7, ARFGAP1 inh 5, APOBEC3A inh -3, APOBEC3G inh -7 and ASAP1 GAP conf 22.
CN(C)CCCNC(=O)[C@@H]1[C@@H](CO)[C@@H]2Cn3c(ccc(-c4cccc(C(=O)N(C)C)c4)c3=O)[C@H]1N2 was read as Statin myotox sup -12.
Screening O=C(NCc1ccco1)C(c1ccccc1)N(Cc1cccnc1)C(=O)Cn1nnc2ccccc21 (centres undefined) returned ASAP1 inh 6, SUMO Mot1 rescue -17, ARFGAP1 inh 6, Statin myotox sup -7, APOBEC3A inh -3 and APOBEC3G inh -6.
Screening O=c1[nH]c(Nc2ccccc2)cc2cc(Br)ccc12 returned ASAP1 inh 36*, SUMO Mot1 rescue 115, ARFGAP1 inh 22, Statin myotox sup 28, APOBEC3A inh -7, APOBEC3G inh -8 and ASAP1 GAP conf 18.
`Nc1nc(CSc2nnnn2-c2ccc(F)c(Cl)c2)nc(N2CCOCC2)n1` gave ASAP1 inh 3, SUMO Mot1 rescue 0, ARFGAP1 inh 4, APOBEC3A inh 1 and APOBEC3G inh -2.
For Cc1ccc(/C=N/NC(=O)CCCOc2ccc(Cl)cc2Cl)cc1[N+](=O)[O-] the results were ASAP1 inh 50*, ARFGAP1 inh 22, Statin myotox sup 27, APOBEC3A inh -2, APOBEC3G inh 0 and ASAP1 GAP conf 37*.
CC(=O)Oc1ccc2ccccc2c1C(NC(=O)Cc1ccccc1)c1ccc(Cl)cc1 (centres undefined) was read as ASAP1 inh 140*, SUMO Mot1 rescue -27, ARFGAP1 inh 2, Statin myotox sup 15, APOBEC3A inh -4, APOBEC3G inh -10 and ASAP1 GAP conf 6.
COc1ccc(Cl)cc1N(C(=O)c1ccco1)C(C(=O)NC1CCCC1)c1cccnc1 (centres undefined) was read as ASAP1 inh -9, SUMO Mot1 rescue 11, ARFGAP1 inh 9, Statin myotox sup 3, APOBEC3A inh 2 and APOBEC3G inh -2.
For COc1ccc(/C=N/NC(=O)Cn2c(Cc3ccc(OC)c(OC)c3)nc3ccccc32)cc1OC the results were ASAP1 inh 31*, SUMO Mot1 rescue 0, ARFGAP1 inh -3, APOBEC3A inh -2, APOBEC3G inh -9 and ASAP1 GAP conf -1.
Screening COc1ccc(S(=O)(=O)N2CCc3ccccc32)cc1C(=O)OCC(=O)c1c(N)n(C)c(=O)n(C)c1=O returned ASAP1 inh 26*, SUMO Mot1 rescue -13, ARFGAP1 inh 11, APOBEC3A inh -7, APOBEC3G inh -5 and ASAP1 GAP conf 4.
`C=CCN=C1NC(c2ccc(F)cc2)C(C(=O)OC)=C(C)N1Cc1ccccc1C(F)(F)F` (centres undefined) gave ASAP1 inh 25*, ARFGAP1 inh 9 and ASAP1 GAP conf -2.
`C[C@@H]1CN([C@H](C)CO)S(=O)(=O)c2ccc(C#CC3CC3)cc2O[C@H]1CN(C)C(=O)C1CCC1` gave Statin myotox sup -3.
Cc1ccc(NC(=O)CN2c3cccc4cccc(c34)S2(=O)=O)cc1 was read as ASAP1 inh 2, SUMO Mot1 rescue -1, ARFGAP1 inh 5, Statin myotox sup -4, APOBEC3A inh -2 and APOBEC3G inh 14.
Screening CN(C)C(=O)C[C@H]1C[C@@H]2c3cc(NC(=O)c4ccc5c(c4)OCO5)ccc3O[C@@H]2[C@H](CO)O1 returned Statin myotox sup 6.
Screening C[C@@H]1CN([C@H](C)CO)C(=O)c2cc(NC(=O)Nc3cccc4ccccc34)ccc2O[C@H]1CN(C)Cc1ccc(C(=O)Nc2ccccc2N)cc1 returned Statin myotox sup 30.
Screening CC(=O)C1=C(C)OC2(O)c3ccccc3C(=O)C12O (centres undefined) returned ASAP1 inh 43*, SUMO Mot1 rescue 11, ARFGAP1 inh 14, APOBEC3A inh 3, APOBEC3G inh 14 and ASAP1 GAP conf 9.
For O=C(C1CCCN(Cc2ccccc2[N+](=O)[O-])C1)N1CCCC1 (centres undefined) the results were ASAP1 inh 27*, SUMO Mot1 rescue -2, ARFGAP1 inh -9, Statin myotox sup 10, APOBEC3A inh -2, APOBEC3G inh -8 and ASAP1 GAP conf 3.
Screening CCN1CCN(c2cc(C)c3cc(NC(=O)c4ccc5c(c4)OCO5)ccc3n2)CC1 returned ASAP1 inh 7, SUMO Mot1 rescue 34, ARFGAP1 inh 15, Statin myotox sup 5, APOBEC3A inh 1 and APOBEC3G inh -2.
Screening O=C(C[C@@H]1C=C[C@H](NC(=O)C2CCOCC2)[C@H](CO)O1)NCC1CC1 returned Statin myotox sup -16.
`Nc1ccc(Oc2cccc(Oc3ccc(N)cc3)c2)cc1` gave ASAP1 inh 28*, SUMO Mot1 rescue 263, ARFGAP1 inh 15, APOBEC3A inh -3, APOBEC3G inh -5 and ASAP1 GAP conf 16.
CC1CCN(c2nc3ccccc3nc2C(C#N)C(=O)NC2CCCCC2)CC1 (centres undefined) was read as SUMO Mot1 rescue -2, APOBEC3A inh -2 and APOBEC3G inh -3.
